Measured values taken from ChEMBL document CHEMBL1158493, “Amide isosteres of oroidin: assessment of antibiofilm activity and C. elegans toxicity” (J Med Chem, 2009).
Active and inactive are the calls of the source.

What was measured:
Pseudomonas aeruginosa [1] = test: Antibioflim activity in Pseudomonas aeruginosa PA14 after 24 hrs by general static dispersion assay; type: functional
Method in brief: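 Static dispersion: wild-type PA14 subcultured to OD600 0.05 in LBNS in PVC 96-well plates, sealed, biofilm formed stationary at room temperature for 24 h. Medium replaced with fresh medium plus compound, then stationary 37 °C for 24 h. Crystal violet 0.1% for 30 min, ethanol-solubilized, read at OD540. Percent dispersion is treated versus untreated established biofilm.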

Pseudomonas aeruginosa [2] = test: Antibioflim activity in Pseudomonas aeruginosa PA14 after 24 hrs by general static inhibition assay; type: functional, organism-based
Method in brief: (§1)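 Static biofilm inhibition: overnight wild-type culture subcultured to OD600 0.01 in LBNS (PA14) or LB (A. baumannii) containing compound (DMSO stocks), in PVC 96-well plates; covered, sealed, stationary 37 °C for 24 h. Wells washed with water, stained with 0.1% crystal violet for 30 min at ambient temperature, washed, and stain solubilized in 95% ethanol. Read-out is OD540.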

Pseudomonas aeruginosa [3] = test: Antibioflim activity in Pseudomonas aeruginosa PA14 at 100 uM after 24 hrs by general static inhibition assay; type: functional; conditions: PA14, 24 h; method in brief: as §1
Acinetobacter baumannii = test: Antibioflim activity in Acinetobacter baumannii ATCC 19606 after 24 hrs by general static inhibition assay; type: functional, ATCC 19606 = CIP 70.34 = JCM 6841; method in brief: as §1
Caenorhabditis elegans = test: Toxicity in Caenorhabditis elegans L4 stage larva assessed as toxicity threshold after 6 to 7 days; type: organism-based; conditions: in vivo
Method in brief: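 Synchronized C. elegans N2 L1s (bleach egg prep, M9 starvation) grown on NGM/OP50 at 20 °C to L4. Two L4s per well in S medium with 5% HB101, compound 100 µM–1 mM, final DMSO 0.8–1.0%, in triplicate. Plates shaken at 22.5 °C for 6–7 days. Wells scored on day 4 and day 6/7 for clearing and population size. Threshold narrowed in 100 µM steps.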

Pseudomonas aeruginosa [4] = test: Antibioflim activity in Pseudomonas aeruginosa PAO1; type: functional, organism-based
Pseudomonas aeruginosa [5] = test: Inhibition of biofilm formation against Pseudomonas aeruginosa PA14 after 24 hrs; conditions: PA14, 24 h
[6] = Pseudomonas aeruginosa, PA14, 24 h, read-out: IC50

Row | Compound | IC50 (Pseudomonas aeruginosa [2]) | IC50 (Pseudomonas aeruginosa [2]; [6]) [µM] | IC50 (Pseudomonas aeruginosa [4]) [µM] | IC50 (Pseudomonas aeruginosa [5]) [µM] | Activity (Pseudomonas aeruginosa [1]) | inhibition at 100 µM (Pseudomonas aeruginosa [3]) [%] | inhibition (INH) (Acinetobacter baumannii) [%] | Activity (Caenorhabditis elegans) [mM]
1 | Cl.Nc1nc(CCCNC(=O)NC2CCCCCC2)c[nH]1 | Not Active |  |  |  | inactive | 70 | <5 | 
2 | Nc1ncc(/C=C/CNC(=O)c2cc(Br)c(Br)[nH]2)[nH]1 [OROIDIN] |  | 160 | 190 |  |  |  |  | 0.65
3 | Cc1ccc(F)cc1NC(=O)NCCCc1c[nH]c(N)n1.Cl |  | 46.7 |  |  | inactive | 81 | 12 | 
4 | CCCCCCc1cn(CCCc2c[nH]c(N)n2)nn1 |  |  |  |  |  |  |  | > 1
5 | CCCCCCCCCCCc1c[nH]c(N)n1 |  |  |  |  |  |  |  | > 1
6 | Cn1c(C(=O)NCCCc2c[nH]c(N)n2)cc(Br)c1Br [DIHYDROSVENTRIN] |  |  |  |  |  |  |  | 0.48
7 | Cl.Nc1nc(CCCNC(=O)Nc2ccc(F)c(Cl)c2)c[nH]1 |  | 25.7 |  | 25.7 | 55% | 90 | 18 | 
8 | Cl.Nc1nc(CCCNC(=S)NC2CCCCC2)c[nH]1 |  | 22.6 |  | 22.6 | 25% | 89 | 14 | 
9 | CCCCCCNC(=O)NCCCc1c[nH]c(N)n1.Cl |  | 35.4 |  |  | inactive | 94 | 28 | 
10 | CCCCCCC(CCCCCC)NC(=O)CCCc1c[nH]c(N)n1 |  |  |  |  |  |  |  | 0.95
11 | Cl.Nc1nc(CCCNC(=S)Nc2ccccc2)c[nH]1 |  | 26.8 |  |  | inactive | 90 | 8 | 
12 | CCCCCCNC(=O)CCCc1c[nH]c(N)n1 |  |  |  |  |  |  |  | > 1

The next lines start with results.

Row | IC50 (Pseudomonas aeruginosa [2]) | IC50 (Pseudomonas aeruginosa [2]; [6]) [µM] | IC50 (Pseudomonas aeruginosa [4]) [µM] | IC50 (Pseudomonas aeruginosa [5]) [µM] | Compound | Activity (Pseudomonas aeruginosa [1]) | inhibition at 100 µM (Pseudomonas aeruginosa [3]) [%] | inhibition (INH) (Acinetobacter baumannii) [%] | Activity (Caenorhabditis elegans) [mM]
13 | Not Active |  |  |  | Cl.Nc1nc(CCCNC(=O)Nc2ccccc2)c[nH]1 | inactive | 35 | 29 | 
14 |  | 15.6 |  |  | Cl.Nc1nc(CCCNS(=O)(=O)c2ccc3ccccc3c2)c[nH]1 | inactive | 93 | 26 | 
15 |  | 10.1 |  | 10.1 | CCCCCCS(=O)(=O)NCCCc1c[nH]c(N)n1.Cl | 42% | 80 | 24 | > 1
16 | Not Active |  |  |  | Cl.Nc1nc(CCCNS(=O)(=O)c2ccccc2F)c[nH]1 | inactive | 43 | 11 | 
17 |  | 25.1 |  |  | Cl.Nc1nc(CCCNS(=O)(=O)c2ccc(C(F)(F)F)cc2)c[nH]1 | inactive | 92 | 23 | 
18 |  | 19.4 |  |  | Cl.Nc1nc(CCCNS(=O)(=O)c2ccc(Br)cc2)c[nH]1 | inactive | 85 | 25 | 
19 |  | 46.2 |  |  | Cc1cc(C)cc(S(=O)(=O)NCCCc2c[nH]c(N)n2)c1.Cl | inactive | 87 | 17 | 
20 | Not Active |  |  |  | Cl.Nc1nc(CCCNC(=O)NCc2ccccc2)c[nH]1 | inactive | 45 | 7 | 
21 | Not Active |  |  |  | CC(=O)c1cccc(NC(=O)NCCCc2c[nH]c(N)n2)c1.Cl | inactive | 69 | 11 | 
22 |  | 50.4 |  |  | CCOc1ccc(NC(=O)NCCCc2c[nH]c(N)n2)cc1.Cl | inactive | 81 | 11 | 
23 | Not Active |  |  |  | Cc1ccc(S(=O)(=O)NCCCc2c[nH]c(N)n2)cc1.Cl | inactive | 45 | 8 | 
24 | Not Active |  |  |  | Cl.Nc1nc(CCCNS(=O)(=O)c2cccc(C(=O)O)c2)c[nH]1 | inactive | 14 | 11 | 
25 | Not Active |  |  |  | Cl.Nc1nc(CCCNS(=O)(=O)c2cccc3cccnc23)c[nH]1 | inactive | 50 | 17 | 
